Laboratory results from publication PMC4066874 (Immunity, 2014).
Where two headings read alike, the source gives them in different places.

Tests used:
[1] = system: IL-17 production in Th17 cell cultures; test: IL-17 production during Th17 cell differentiation in vitro; type: cell-based, mouse; details: for effect on IL-17 production in Th17 cell cultures: Digoxin at 10 μM, TMP778 over a much broader dose range; for concentration at which the inhibitory effect on IL-17 production was lost: Th17 cell-polarizing conditions
[2] = system: primary naïve CD4+ T cells under Th17 cell-polarizing conditions; test: cell proliferation of naïve CD4+ T cells under Th17 cell-polarizing conditions; details: not RORγt-dependent
[3] = system: RORγt occupancy at genomic binding sites; test: ChIP-seq for RORγt in Th17 cells treated with compound; type: cell-based, mouse; details: for RORγt sites with decreased (lower) ChIP signal: 2.5 μM TMP778, 10 μM TMP920, 96 h
How it was run: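 Naive CD4+CD62Lhigh CD25− T cells (MACS then FACS sorted) were activated on plate-bound anti-CD3 and anti-CD28 (2 μg/ml each) with IL-6 (20 ng/ml) and TGF-β1 (1 ng/ml), plus IL-23 (10 ng/ml) from 48 h. Test compound (2.5 or 10 μM) or DMSO was present for 96 h. ChIP used anti-RORγt (AFKJS-9), with isotype IgG and RORγt-deficient cells as controls. Sequencing was single-end 36 bp.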

[4] = system: experimental autoimmune encephalomyelitis (EAE)
[5] = biological target: 22 other nuclear receptors; test: luciferase assays for 22 other nuclear receptors; type: cell-based; details: read-out: IC50 in luciferase assays for 22 other nuclear receptors
[6] = biological target: T1, RORγt ligand-binding domain (Homo sapiens, UniProt P51449); test: FRET assay, RORγt ligand-binding domain and cofactor peptide SRC1; type: biochemical; details: read-out: IC50, inhibition of RORγt binding to the SRC1 peptide in the FRET assay
T1 sequence (P51449 263-518 limits assumed): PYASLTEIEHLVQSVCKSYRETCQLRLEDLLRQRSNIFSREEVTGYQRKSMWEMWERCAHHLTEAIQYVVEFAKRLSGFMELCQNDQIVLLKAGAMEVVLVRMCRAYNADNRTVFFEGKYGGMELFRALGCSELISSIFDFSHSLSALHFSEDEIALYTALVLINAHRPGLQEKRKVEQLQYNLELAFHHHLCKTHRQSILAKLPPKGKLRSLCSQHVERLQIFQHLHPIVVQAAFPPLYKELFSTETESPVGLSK

[7] = system: primary naïve CD4+ T cells under Th17 cell-polarizing conditions
[8] = biological target: T2, RORγ (Homo sapiens, UniProt P51449); test: cell-based nuclear receptor reporter
T2 sequence (P51449 1-518): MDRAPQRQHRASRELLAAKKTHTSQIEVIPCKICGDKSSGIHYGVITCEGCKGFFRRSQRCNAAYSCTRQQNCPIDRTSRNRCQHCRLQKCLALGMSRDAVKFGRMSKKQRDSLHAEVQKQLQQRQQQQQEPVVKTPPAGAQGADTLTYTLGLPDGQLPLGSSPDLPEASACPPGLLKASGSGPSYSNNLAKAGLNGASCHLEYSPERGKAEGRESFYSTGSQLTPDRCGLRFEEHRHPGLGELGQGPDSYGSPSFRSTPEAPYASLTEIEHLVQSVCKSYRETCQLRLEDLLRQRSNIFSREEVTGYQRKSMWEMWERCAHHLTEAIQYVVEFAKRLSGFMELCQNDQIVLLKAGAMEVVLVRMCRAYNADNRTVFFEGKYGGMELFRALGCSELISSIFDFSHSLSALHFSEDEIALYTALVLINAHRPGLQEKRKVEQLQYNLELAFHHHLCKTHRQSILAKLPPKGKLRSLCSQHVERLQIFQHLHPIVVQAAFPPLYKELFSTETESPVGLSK

[9] = biological target: T3, RORα (Homo sapiens, UniProt P35398); test: cell-based nuclear receptor reporter
T3 sequence (P35398 1-523): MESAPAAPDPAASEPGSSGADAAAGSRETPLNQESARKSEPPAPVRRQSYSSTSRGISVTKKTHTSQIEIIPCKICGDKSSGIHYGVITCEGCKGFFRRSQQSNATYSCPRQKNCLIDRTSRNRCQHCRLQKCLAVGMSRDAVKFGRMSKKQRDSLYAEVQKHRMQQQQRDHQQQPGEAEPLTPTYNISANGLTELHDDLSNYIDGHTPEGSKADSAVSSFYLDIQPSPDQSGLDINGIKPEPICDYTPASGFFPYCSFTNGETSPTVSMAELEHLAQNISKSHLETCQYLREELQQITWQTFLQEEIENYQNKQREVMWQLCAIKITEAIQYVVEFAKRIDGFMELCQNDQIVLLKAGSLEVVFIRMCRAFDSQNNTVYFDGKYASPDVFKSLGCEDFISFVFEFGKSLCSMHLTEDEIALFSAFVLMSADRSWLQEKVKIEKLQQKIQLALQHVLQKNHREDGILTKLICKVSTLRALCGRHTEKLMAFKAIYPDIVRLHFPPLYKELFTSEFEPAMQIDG

[10] = biological target: T4, RORβ (Homo sapiens, UniProt Q92753); test: cell-based nuclear receptor reporter
T4 sequence (Q92753 1-470): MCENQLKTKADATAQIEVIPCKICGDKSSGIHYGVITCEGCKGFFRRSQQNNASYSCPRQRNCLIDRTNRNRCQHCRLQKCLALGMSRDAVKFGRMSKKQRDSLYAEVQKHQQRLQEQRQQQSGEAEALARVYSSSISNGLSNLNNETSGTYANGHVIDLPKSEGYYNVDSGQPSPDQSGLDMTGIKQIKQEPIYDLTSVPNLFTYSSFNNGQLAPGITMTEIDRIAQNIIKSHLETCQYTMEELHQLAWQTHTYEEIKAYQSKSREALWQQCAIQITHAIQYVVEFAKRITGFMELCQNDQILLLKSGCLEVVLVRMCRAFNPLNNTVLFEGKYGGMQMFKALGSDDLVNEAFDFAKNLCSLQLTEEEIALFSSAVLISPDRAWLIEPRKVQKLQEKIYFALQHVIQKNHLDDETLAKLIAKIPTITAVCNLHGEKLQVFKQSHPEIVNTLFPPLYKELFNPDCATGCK

[11] = system: GATA3 protein; test: GATA3 protein expression in Th17 cells; type: cell-based, mouse; details: Th17 cells treated with compound
[12] = system: CCR6- memory human T cells; test: transcription in human CCR6- memory T cells; type: cell-based
[13] = system: IL-17 production in CD4+ T cells; test: IL-17 production from differentiated Th17 cells; type: cell-based, mouse; details: WT CD4+ T cells, MOG35-55 plus IL-23, 4 days
How it was run: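 Female C57BL/6 mice (8–12 wk) were immunized s.c. in the flanks with MOG35-55 (100 μg/mouse) in CFA containing M. tuberculosis H37Ra extract. Draining LN cells were restimulated with MOG35-55 and IL-23 plus test compound or DMSO for 4 days. They were then given a 4 h PMA/ionomycin/GolgiStop restimulation, fixed and permeabilized, and stained intracellularly for IL-17 and IFNγ in CD4+ cells. Values are mean ± SD.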

SMILES: C[C@H]1O[C@@H](O[C@H]2[C@@H](O)C[C@H](O[C@H]3[C@@H](O)C[C@H](O[C@H]4CC[C@@]5(C)[C@H](CC[C@@H]6[C@@H]5C[C@@H](O)[C@]5(C)[C@@H](C7=CC(=O)OC7)CC[C@]65O)C4)O[C@@H]3C)O[C@@H]2C)C[C@H](O)[C@@H]1O [Digoxin, reference compound]
- effect on IL-17 production in Th17 cell cultures [1]: specifically inhibited IL-17 production
- concentration at which the inhibitory effect on IL-17 production was lost [1]: < 2.5 µM
- concentration at which toxic effects on cell growth start [2]: > 10 µM
- effect on RORγt binding ([3]; 10 μM Digoxin, 96 h): intermediate
- dose that caused mouse death ([4]; per injection, subcutaneous twice daily): > 100 µg

SMILES: Cc1ccc(C(NC(=O)Cc2ccc(OCc3c(C)noc3C)cc2)c2ccccc2)c(C)c1 (stereo not shown) [TMP920]
- concentration at which the inhibitory effect on IL-17 production was lost [1]: < 2.5 µM
- IC50 [5]: > 10 µM
- RORγt sites with decreased (lower) ChIP signal [3]: 77 % of sites
- IC50 [6]: 0.03 µM
- concentration at which toxic effects on cell growth start [7]: > 10 µM
- IC50 ([8]; read-out: IC50 in RORγ assays): 1.1 µM

SMILES: Cc1ccc([C@@H](NC(=O)Cc2ccc3oc([C@@H](O)c4c(C)noc4C)cc3c2)c2ccccc2)c(C)c1 [TMP778]
- effect on IL-17 production in Th17 cell cultures [1]: efficiently decreased IL-17 production
- IC50 fold higher for RORα than in RORγ assays [9]: roughly 100 fold
- IC50 ([9]; read-out: IC50 for RORα, luciferase reporter): 1.24 µM
- IC50 fold higher for RORβ than in RORγ assays [10]: roughly 100 fold
- IC50 ([10]; read-out: IC50 for RORβ, luciferase reporter): 1.39 µM
- IC50 [5]: > 10 µM
- new RORγt binding sites ([3]; 2.5 μM TMP778): 179
- new RORγt binding sites as share of peaks observed with compound ([3]; 2.5 μM TMP778): 8.2 % of peaks
- RORγt sites with decreased (lower) ChIP signal [3]: 55 % of sites
- IC50 [6]: 0.005 µM
- concentration at which toxic effects on cell growth start [7]: > 2.5 µM
- GATA3 protein expression [11]: increased expression of GATA3 protein
- percentage of IL-17+ T cells in the CNS ([4]; subcutaneous twice daily, day 21 after EAE induction): most strongly reduced the percentage of IL-17^+ T cells in the CNS
- effect on transcription in population depleted for Th17 cells [12]: no differentially expressed genes with a fold cutoff over 1.5
- IC50 ([8]; read-out: IC50 for luciferase activity in RORγ assays): 0.017 µM
- inhibition of IL-17 production from differentiated Th17 cells [13]: the most potent inhibition

SMILES: CCS(=O)(=O)c1ccc(CC(=O)Nc2cc(Cl)c(-c3ccccc3OC(F)(F)F)c(Cl)c2)cc1 [GSK805]
- inhibition of IL-17 production during Th17 cell differentiation ([1]; GSK805 at 0.5 μM, 4 days): comparable inhibition of IL-17 production as TMP778 at 2.5 μM
- GATA3 protein expression [11]: increased GATA3 protein expression
- effect on severity of EAE ([4]; oral, 10 mg/kg daily from day 0): efficiently ameliorate the severity of EAE
- Th17 cell responses in the CNS ([4]; oral, 30 mg/kg, day 14): strongly inhibits Th17 cell responses
